Test [1] deals with SK-OV-3. Description: Cytotoxicity against human SKOV3 cells after 48 hrs by MTT assay. In kind it is functional, cell-based. To be noted: SK-OV-3, 48 h. The essentials:
(§1)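 ATCC lines grown in DMEM or RPMI with 10% FBS and antibiotic-antimycotic, 37 °C, 5% CO2. Seeded at 3×10^4 cells/well, 24 h before dosing with vehicle (DMSO) controls. […] Cisplatin as reference.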

Test [2] concerns HEK-293T. Description: Cytotoxicity against human HEK293T cells after 48 hrs by MTT assay. In kind it is cell-based. A digest of the protocol:
as §1

For test [3], the system named is PC-3. Description: Cytotoxicity against human PC3 cells after 48 hrs by MTT assay. In kind it is functional, cell-based. The conditions noted are these: PC-3, 48 h. A digest of the protocol: as §1
Test [4] concerns HT-1080. Description: Cytotoxicity against human HT1080 cells after 48 hrs by MTT assay. In kind it is functional, cell-based. To be noted: HT-1080, 48 h. The essentials:
as §1

Test [5] relates to HeLa. The test can be described thus: Cytotoxicity against human HeLa cells after 48 hrs by MTT assay. In kind it is functional, cell-based. A digest of the protocol: as §1

On to `COc1cc2c3c(c4cc(OC)c(OC)cc4c2cc1OC)C(c1ccc(C(C)C)cc1)C1=C(CC(C)(C)CC1=O)N3` (stereo not given), for which the IC50 in test [1] was 11.5 µM; in test [2], 25.7 µM; in test [3] it was above 50 µM; in test [4], 32.3 µM; in test [5] it was above 50 µM.

In the case of `COc1cc2c3c(c4cc(OC)c(OC)cc4c2cc1OC)C(c1ccc(C(C)C)cc1)C1=C(CCCC1=O)N3` (stereo not given), the IC50 in test [1] came out at 4.81 µM; in test [2], 41.5 µM; in test [3] it was 5.67 µM; in test [4] it was 11.7 µM; in test [5], 13.6 µM.

Take `COc1cc2c3c(c4cc(OC)c(OC)cc4c2cc1OC)C(c1ccc(C)cc1)C1=C(CCCC1=O)N3` (stereo not given): the IC50 worked out at 1.62 µM in test [1]; 38.9 µM in test [2]; 7.17 µM in test [3]; 5.63 µM in test [4]; 4.79 µM in test [5].

Turning to `COc1cc2c3c(c4cc(OC)c(OC)cc4c2cc1OC)C(c1cccs1)C1=C(CC(C)(C)CC1=O)N3` (stereo not given), the IC50 in test [1] turned out to be 1.6 µM; in test [2], 18.9 µM; in test [3], 7.1 µM; in test [4], 5.87 µM; in test [5], 2.28 µM.

In the case of `COc1cc2c3c(c4cc(OC)c(OC)cc4c2cc1OC)C(c1ccc(Br)cc1)C1=C(CC(C)(C)CC1=O)N3` (stereo not given), the half-inhibitory concentration (IC50) in test [1] amounted to 15.5 µM; in test [2], 36.3 µM; in test [3], 12.4 µM; in test [4] it was 11.6 µM; in test [5] it was 31.6 µM.

`COc1ccc(C2C3=C(CCCC3=O)Nc3c2c2cc(OC)c(OC)cc2c2cc(OC)c(OC)cc32)cc1` (stereo not given): the IC50 amounted to 0.61 µM in test [1]; 28.3 µM in test [2]; 5.79 µM in test [3]; 2.62 µM in test [4]; 2.62 µM in test [5].

For `COc1ccc(C2C3=C(CC(C)(C)CC3=O)Nc3c2c2cc(OC)c(OC)cc2c2cc(OC)c(OC)cc32)cc1OC` (stereo not given), the IC50 in test [1] was 13.7 µM; in test [2] it was 43.5 µM; in test [3], 17.6 µM; in test [4], 21.3 µM; in test [5] it was 28.1 µM.

Turning to `COc1cc2c3c(c4cc(OC)c(OC)cc4c2cc1OC)C(c1ccc2c(c1)OCO2)C1=C(CC(C)(C)CC1=O)N3` (stereo not given), the IC50 in test [1] is 4.66 µM; in test [2], 24.6 µM; in test [3] it was 7.7 µM; in test [4], 4.32 µM; in test [5], 1.35 µM.

Turning to `COc1cc2c3c(c4cc(OC)c(OC)cc4c2cc1OC)C(c1sccc1C)C1=C(CC(C)(C)CC1=O)N3` (stereo not given), the IC50 was found to be 2.89 µM in test [1]; 33.5 µM in test [2]; 21.6 µM in test [3]; 8.85 µM in test [4]; 3.7 µM in test [5].

As to `COc1cc2c3c(c4cc(OC)c(OC)cc4c2cc1OC)C(c1cccc2ccccc12)C1=C(CCCC1=O)N3` (stereo not given), the IC50 stood at 2.67 µM in test [1]; 14.4 µM in test [2]; 5.31 µM in test [3]; 3.83 µM in test [4]; 6.87 µM in test [5].

As to `COc1cc2c3c(c4cc(OC)c(OC)cc4c2cc1OC)C(c1ccc(Cl)cc1)C1=C(CC(C)(C)CC1=O)N3` (stereo not given), the IC50 in test [1] was 15.9 µM; in test [2], above 50 µM; in test [3] it was above 50 µM; in test [4], 30.1 µM; in test [5] it was 38.8 µM.

With `COc1cc2c3c(c4cc(OC)c(OC)cc4c2cc1OC)C(c1cccs1)C1=C(CCCC1=O)N3` (stereo not given), the IC50 in test [1] was 2.35 µM; in test [2] it was 15.5 µM; in test [3] it was 5.89 µM; in test [4], 3.78 µM; in test [5], 2.46 µM.

As for `COc1ccc(C2C3=C(CCCC3=O)Nc3c2c2cc(OC)c(OC)cc2c2cc(OC)c(OC)cc32)cc1OC` (stereo not given), the IC50 in test [1] is 11.5 µM; in test [2], above 50 µM; in test [3] it was above 50 µM; in test [4], 25.7 µM; in test [5], above 50 µM.

As for `COc1cc(C2C3=C(CC(C)(C)CC3=O)Nc3c2c2cc(OC)c(OC)cc2c2cc(OC)c(OC)cc32)ccc1O` (stereo not given), the 50% inhibitory concentration (IC50) is 13.6 µM in test [1]; above 50 µM in test [2]; 23.8 µM in test [3]; 9.83 µM in test [4]; 11.7 µM in test [5].

For `COc1cc2c3c(c4cc(OC)c(OC)cc4c2cc1OC)C(c1cc(OC)c(OC)c(OC)c1)C1=C(CC(C)(C)CC1=O)N3` (stereo not given), the IC50 in test [1] turned out to be 10.8 µM; in test [2] it was 29.2 µM; in test [3], 8.9 µM; in test [4], 16.3 µM; in test [5] it was 12.1 µM.

As to `COc1cc2c3c(c4cc(OC)c(OC)cc4c2cc1OC)C(c1cc(OC)c(O)c(OC)c1)C1=C(CC(C)(C)CC1=O)N3` (stereo not given), the IC50 in test [1] is 6.5 µM; in test [2], above 50 µM; in test [3] it was 6.84 µM; in test [4], 7.64 µM; in test [5], 9.42 µM.

Turning to `COc1cc2c3c(c4cc(OC)c(OC)cc4c2cc1OC)C(c1ccc(C(F)(F)F)cc1)C1=C(CC(C)(C)CC1=O)N3` (stereo not given), the IC50 was 18.6 µM in test [1]; 35.7 µM in test [2]; 31.4 µM in test [3]; 15.6 µM in test [4]; above 50 µM in test [5].

The values above are taken from ChEMBL document CHEMBL4152190, “Microwave-assisted one-pot synthesis of new phenanthrene fused-tetrahydrodibenzo-acridinones as potential cytotoxic and apoptosis inducing agents” (Eur J Med Chem, 2018).
